# Data from ChEMBL document CHEMBL1158358, “Synthesis, antimicrobial and cytotoxic activities of some 5-arylidene-4-thioxo-thiazolidine-2-ones” (Eur J Med Chem, 2009).
# Legend:
# Assay type in all cases: functional
# HEp-2 [1] = test: Cytotoxicity against human Hep2 cells at 2.5 ug/mL after 72 hrs by MTT assay; conditions: HEp-2, 72 h, read-out: GI
# Procedure, shortened: (§1)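 MTT antiproliferative assay. Cells were diluted to 10⁵ cells/mL in 96-well plates and preincubated for 24 h at 37 °C in humid 5% CO₂. Compounds or vincristine (reference) were then added. Formazan was dissolved and OD read at 540 nm, compared with medium-only control cells. Run in triplicate.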
# Pseudomonas aeruginosa = test: Antimicrobial activity against Pseudomonas aeruginosa UFPEDA 39 at 300 ug/disk after 24 hrs by disk diffusion method; conditions: UFPEDA 39, 24 h, read-out: IZ
# Procedure, shortened: (§2)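 Preliminary screen by disk diffusion. Paper disks (6 mm) holding 300 µg of compound were placed on agar plates inoculated with a standardized microbial suspension. DMSO-only disks served as negative controls. A mean inhibition zone below 7 mm was scored as no sensitivity. Values are means, n = 3.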
# Staphylococcus aureus [2] = test: Antimicrobial activity against multidrug-resistant Staphylococcus aureus H.C. 21141 isolate after 20 hrs by twofold serial dilution technique; conditions: H.C. 21141, 20 h
# Procedure, shortened: (§3)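 Twofold serial dilution MIC in agar plates against Gram-positive strains and multidrug-resistant clinical isolates. Inoculum applied was 10⁵ CFU/plate. Plates with culture medium plus DMSO served as negative control. MIC was read after incubation at 35 °C for 20 h.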
# [3] = system: Mycolicibacterium smegmatis; test: Antimicrobial activity against Mycobacterium smegmatis UFPEDA 71 after 20 hrs by twofold serial dilution technique; conditions: UFPEDA 71, 20 h
# Procedure, shortened: (§4)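 MIC was determined by twofold serial dilution. Bacteria were tested in plates at 10⁵ CFU/plate and read after 20 h. C. albicans was tested in tubes at 10³ CFU/tube and read after 48 h. All incubations were at 35 °C. Medium plus DMSO served as the negative control.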
# Staphylococcus aureus [4] = test: Antimicrobial activity against Staphylococcus aureus UFPEDA 01 after 20 hrs by twofold serial dilution technique; conditions: UFPEDA 01, 20 h; procedure, shortened: as §3
# NCI-H292 [5] = test: Cytotoxicity against human NCI-H292 cells at 2.5 ug/mL after 72 hrs by MTT assay; conditions: NCI-H292, 72 h, read-out: GI; procedure, shortened: as §1
# Bacillus subtilis [6] = test: Antimicrobial activity against Bacillus subtilis UFPEDA 16 at 300 ug/disk after 24 hrs by disk diffusion method; conditions: UFPEDA 16, 24 h, read-out: IZ; procedure, shortened: as §2
# Micrococcus luteus [7] = test: Antimicrobial activity against Micrococcus luteus UFPEDA 06 after 20 hrs by twofold serial dilution technique; conditions: UFPEDA 06, 20 h; procedure, shortened: as §4
# HEp-2 [8] = test: Cytotoxicity against human Hep2 cells at 1.25 ug/mL after 72 hrs by MTT assay; conditions: HEp-2, 72 h, read-out: GI; procedure, shortened: as §1
# HEp-2 [9] = test: Cytotoxicity against human Hep2 cells at 10 ug/mL after 72 hrs by MTT assay; conditions: HEp-2, 72 h, read-out: GI; procedure, shortened: as §1
# Staphylococcus aureus [10] = test: Antimicrobial activity against multidrug-resistant Staphylococcus aureus H.C. 20981 isolate after 20 hrs by twofold serial dilution technique; conditions: H.C. 20981, 20 h; procedure, shortened: as §3
# Enterococcus faecalis [11] = test: Antimicrobial activity against multidrug-resistant Enterococcus faecalis H.C. 21944 isolate after 20 hrs by twofold serial dilution technique; conditions: H.C. 21944, 20 h; procedure, shortened: as §3
# Enterococcus faecalis [12] = test: Antimicrobial activity against multidrug-resistant Enterococcus faecalis H.C. 21752 isolate after 20 hrs by twofold serial dilution technique; conditions: H.C. 21752, 20 h; procedure, shortened: as §3
# Staphylococcus aureus [13] = test: Antimicrobial activity against Staphylococcus aureus UFPEDA 01 at 300 ug/disk after 24 hrs by disk diffusion method; conditions: UFPEDA 01, 24 h, read-out: IZ; procedure, shortened: as §2
# Staphylococcus aureus [14] = test: Antimicrobial activity against multidrug-resistant Staphylococcus aureus H.C. 20794 isolate after 20 hrs by twofold serial dilution technique; conditions: H.C. 20794, 20 h; procedure, shortened: as §3
# Enterococcus faecalis [15] = test: Antimicrobial activity against multidrug-resistant Enterococcus faecalis H.C. 24962 isolate after 20 hrs by twofold serial dilution technique; conditions: H.C. 24962, 20 h; procedure, shortened: as §3
# NCI-H292 [16] = test: Cytotoxicity against human NCI-H292 cells at 10 ug/mL after 72 hrs by MTT assay; conditions: NCI-H292, 72 h, read-out: GI; procedure, shortened: as §1
# NCI-H292 [17] = test: Cytotoxicity against human NCI-H292 cells at 5 ug/mL after 72 hrs by MTT assay; conditions: NCI-H292, 72 h, read-out: GI; procedure, shortened: as §1
# Staphylococcus [18] = test: Antimicrobial activity against coagulase-negative Staphylococcus H.A.M. 338 isolate after 20 hrs by twofold serial dilution technique; conditions: H.A.M. 338, 20 h; procedure, shortened: as §4
# Escherichia coli [19] = test: Antimicrobial activity against Escherichia coli UFPEDA 224 at 300 ug/disk after 24 hrs by disk diffusion method; conditions: UFPEDA 224, 24 h, read-out: IZ; procedure, shortened: as §2
# Candida albicans [20] = test: Antimicrobial activity against Candida albicans UFPEDA 1007 after 48 hrs by twofold serial dilution technique; conditions: UFPEDA 1007, 48 h; procedure, shortened: as §4
# Candida albicans [21] = test: Antimicrobial activity against Candida albicans UFPEDA 1007 at 300 ug/disk after 48 hrs by disk diffusion method; conditions: UFPEDA 1007, 48 h, read-out: IZ; procedure, shortened: as §2
# Staphylococcus aureus [22] = test: Antimicrobial activity against multidrug-resistant Staphylococcus aureus H.C. 21036 isolate after 20 hrs by twofold serial dilution technique; conditions: H.C. 21036, 20 h; procedure, shortened: as §3
# HEp-2 [23] = test: Cytotoxicity against human Hep2 cells at 5 ug/mL after 72 hrs by MTT assay; conditions: HEp-2, 72 h, read-out: GI; procedure, shortened: as §1
# Bacillus subtilis [24] = test: Antimicrobial activity against Bacillus subtilis UFPEDA 16 after 20 hrs by twofold serial dilution technique; conditions: UFPEDA 16, 20 h; procedure, shortened: as §4
# Micrococcus luteus [25] = test: Antimicrobial activity against Micrococcus luteus UFPEDA 06 at 300 ug/disk after 24 hrs by disk diffusion method; conditions: UFPEDA 06, 24 h, read-out: IZ; procedure, shortened: as §2
# Staphylococcus aureus [26] = test: Antimicrobial activity against multidrug-resistant Staphylococcus aureus H.C. 20905 isolate after 20 hrs by twofold serial dilution technique; conditions: H.C. 20905, 20 h; procedure, shortened: as §3
# Enterococcus faecalis [27] = test: Antimicrobial activity against Enterococcus faecalis UFPEDA 138 after 20 hrs by twofold serial dilution technique; conditions: UFPEDA 138, 20 h; procedure, shortened: as §4
# Staphylococcus [28] = test: Antimicrobial activity against coagulase-negative Staphylococcus H.A.M. 278 isolate after 20 hrs by twofold serial dilution technique; conditions: H.A.M. 278, 20 h; procedure, shortened: as §4
# NCI-H292 [29] = test: Cytotoxicity against human NCI-H292 cells at 1.25 ug/mL after 72 hrs by MTT assay; conditions: NCI-H292, 72 h, read-out: GI; procedure, shortened: as §1
# Serratia marcescens = test: Antimicrobial activity against Serratia marcescens UFPEDA 398 at 300 ug/disk after 24 hrs by disk diffusion method; conditions: UFPEDA 398, 24 h, read-out: IZ; procedure, shortened: as §2
# [30] = system: Mycolicibacterium smegmatis; test: Antimicrobial activity against Mycobacterium smegmatis UFPEDA 71 at 300 ug/disk after 24 hrs by disk diffusion method; conditions: UFPEDA 71, 24 h, read-out: IZ; procedure, shortened: as §2
# Enterococcus faecalis [31] = test: Antimicrobial activity against Enterococcus faecalis UFPEDA 138 at 300 ug/disk after 24 hrs by disk diffusion method; conditions: UFPEDA 138, 24 h, read-out: IZ; procedure, shortened: as §2
# Staphylococcus aureus [32] = test: Antimicrobial activity against multidrug-resistant Staphylococcus aureus H.C. 20489 isolate after 20 hrs by twofold serial dilution technique; conditions: H.C. 20489, 20 h; procedure, shortened: as §3
# Enterococcus faecalis [33] = test: Antimicrobial activity against multidrug-resistant Enterococcus faecalis H.C. 24708 isolate after 20 hrs by twofold serial dilution technique; conditions: H.C. 24708, 20 h; procedure, shortened: as §3
# Enterococcus faecalis [34] = test: Antimicrobial activity against Enterococcus faecalis UFPEDA 138 at 10 ug/disk after 24 hrs by disk diffusion method; conditions: UFPEDA 138, 24 h, read-out: IZ
# Micrococcus luteus [35] = test: Antimicrobial activity against Micrococcus luteus UFPEDA 06 at 10 ug/disk after 24 hrs by disk diffusion method; conditions: UFPEDA 06, 24 h, read-out: IZ
# Bacillus subtilis [36] = test: Antimicrobial activity against Bacillus subtilis UFPEDA 16 at 10 ug/disk after 24 hrs by disk diffusion method; conditions: UFPEDA 16, 24 h, read-out: IZ
# Escherichia coli [37] = test: Antimicrobial activity against Escherichia coli UFPEDA 224 at 10 ug/disk after 24 hrs by disk diffusion method; conditions: UFPEDA 224, 24 h, read-out: IZ
# Procedure, shortened: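 Preliminary screen: 6 mm paper disks bearing the agent placed on agar plates inoculated with a standardized microbial suspension. Negative control was DMSO-only disks. Inhibition zones are means of n = 3; no zone or a mean zone below 7 mm was scored as no sensitivity.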
# Staphylococcus aureus [38] = test: Antimicrobial activity against Staphylococcus aureus UFPEDA 01 at 10 ug/disk after 24 hrs by disk diffusion method; conditions: UFPEDA 01, 24 h, read-out: IZ
SMILES,MIC (Staphylococcus aureus [2]) [µg/mL],MIC [3] [µg/mL],MIC (Staphylococcus aureus [4]) [µg/mL],MIC (Micrococcus luteus [7]) [µg/mL],MIC (Staphylococcus aureus [10]) [µg/mL],MIC (Enterococcus faecalis [11]) [µg/mL],MIC (Enterococcus faecalis [12]) [µg/mL],MIC (Staphylococcus aureus [14]) [µg/mL],MIC (Enterococcus faecalis [15]) [µg/mL],MIC (Staphylococcus [18]) [µg/mL],MIC (Staphylococcus aureus [22]) [µg/mL],MIC (Bacillus subtilis [24]) [µg/mL],MIC (Staphylococcus aureus [26]) [µg/mL],MIC (Enterococcus faecalis [27]) [µg/mL],MIC (Staphylococcus [28]) [µg/mL],MIC (Staphylococcus aureus [32]) [µg/mL],MIC (Enterococcus faecalis [33]) [µg/mL],other results
O=C1NC(=S)/C(=C/c2cc(Cl)cc(Cl)c2Cl)S1,2,32,4,4,2,4,4,2,4,2,2,2,2,2,2,2,4,inhibition of growth at 2.5 µg/mL (HEp-2 [1]): 21.8%; zone of inhibition at 300 µg/disc (Pseudomonas aeruginosa): < 7 mm; inhibition of growth at 2.5 µg/mL (NCI-H292 [5]): 33%; zone of inhibition at 300 µg/disc (Bacillus subtilis [6]): < 7 mm; inhibition of growth at 1.25 µg/mL (HEp-2 [8]): 12.6%; inhibition of growth at 10 µg/mL (HEp-2 [9]): 23.5%; zone of inhibition at 300 µg/disc (Staphylococcus aureus [13]): 16 mm; inhibition of growth at 10 µg/mL (NCI-H292 [16]): 40.5%; inhibition of growth at 5 µg/mL (NCI-H292 [17]): 39.7%; zone of inhibition at 300 µg/disc (Escherichia coli [19]): < 7 mm; MIC (Candida albicans [20]): 64 µg/mL; zone of inhibition at 300 µg/disc (Candida albicans [21]): < 7 mm; inhibition of growth at 5 µg/mL (HEp-2 [23]): 22.8%; zone of inhibition at 300 µg/disc (Micrococcus luteus [25]): 21 mm; inhibition of growth at 1.25 µg/mL (NCI-H292 [29]): 14.2%; zone of inhibition at 300 µg/disc (Serratia marcescens): < 7 mm; zone of inhibition at 300 µg/disc [30]: < 7 mm; zone of inhibition at 300 µg/disc (Enterococcus faecalis [31]): 19 mm
CC1(C)S[C@@H]2[C@H](NC(=O)[C@H](N)c3ccccc3)C(=O)N2[C@H]1C(=O)O [AMPICILLIN],≤ 1,64,2,2,2,≤ 1,2,2,2,≤ 1,32,2,64,2,≤ 1,≤ 1,2,zone of inhibition at 10 µg/disc (Enterococcus faecalis [34]): 24 mm; zone of inhibition at 10 µg/disc (Micrococcus luteus [35]): 45 mm; zone of inhibition at 10 µg/disc (Bacillus subtilis [36]): 28 mm; zone of inhibition at 10 µg/disc (Escherichia coli [37]): 20 mm; zone of inhibition at 10 µg/disc (Staphylococcus aureus [38]): 38 mm
